According to article PMC5935509 (Bioactive Materials, 2017):

Tested on: HeLa cells
Assay: Cytotoxicity measurement, CCK-8 cell viability assay
Type: cell-based
Conditions: 24 h of incubation, mean, n = 4
Method in brief: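 HeLa cells seeded at 10⁴ cells/well. For the combination arm, anticancer drug was added first (final 1, 10 or 100 µM), then self-assembling peptide at final 16 or 26 µM, charge-matched between peptides. Peptide-alone wells received the same peptide levels. After 24 h, drug and peptide were removed and viability read by CCK-8 absorbance at 450 nm. Four replicates, mean ± SD.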

Work on `COc1cccc2c1C(=O)c1c(O)c3c(c(O)c1C2=O)C[C@@](O)(C(=O)CO)C[C@@H]3O[C@H]1C[C@H](N)[C@H](O)[C@H](C)O1` [DOX, Doxorubicin] yielded a cell viability (1 μM DOX, K10 16 μM or K6 26 μM) of 70% and a cell viability (100 μM DOX) of 18%.
